The nature of data set [1]: Clearance in rat at 40 mg/kg, po and 5 mg/kg, iv by LC-MS/MS analysis. It is filed as ADME, organism-based. As to conditions: in vivo. In a few lines: (§1)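 Rats were dosed with the 5% dextrose (pH 4−5) formulation, 5 mg/kg iv and 40 mg/kg po. Plasma was precipitated with acetonitrile and analysed by LC−MS/MS with a carbamazepine internal standard. Parameters were derived by noncompartmental analysis.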

Data set [2] is described as follows: Fraction unbound in aminobenzotriazole-pretreated BALB/c mouse plasma infected with Mycobacterium tuberculosis by LC-MS/MS analysis. It is filed as ADME, cell-free.
The target in data set [3] is T1, DNA gyrase subunit A/DNA gyrase subunit B (Mycobacterium tuberculosis (strain ATCC 25618 / H37Rv)) (UniProt P9WG45+P9WG47). The data set is described as follows: Inhibition of Mycobacterium tuberculosis H37Rv DNA gyrase holoenzyme using pBR322 DNA as substrate assessed as intact DNA level at 0.02 to 11 uM after 60 mins by cleavable complex assay relative to control. Also on record: scale not given: the % may be the effect or the level left. In a few lines: (§2)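 Reactions were started with DNA and run 60 min at 37 °C, then stopped with proteinase K/SDS for 1 h at 37 °C. Products were resolved on 0.8% agarose with ethidium for 16 h at 1 V/cm, and nicked, linear and supercoiled forms were quantified.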

Data set [4] addresses T1, DNA gyrase subunit A/DNA gyrase subunit B (Mycobacterium tuberculosis (strain ATCC 25618 / H37Rv)). In words: Inhibition of Mycobacterium tuberculosis H37Rv DNA gyrase holoenzyme using pBR322 DNA as substrate assessed as single stranded nicked DNA level at 0.02 to 11 uM after 60 mins by cleavable complex assay relative to control. More on the design: scale not given: the % may be the effect or the level left. In a few lines:
as §2

Data set [5] is described as follows: Apparent permeability from basolateral to apical side in human Caco2 cells. As to conditions: Caco-2. The format is ADME, cell-based.
Data set [6] in a line: Apparent permeability from apical to basolateral side in human Caco2 cells. The format is ADME, cell-based. To be noted: Caco-2.
Data set [7] relates to Mus musculus. In words: fT>MIC in BALB/c mouse infected with Mycobacterium tuberculosis at 20 mg/kg, po. In a few lines:
(§3)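 PK was measured in infected, ABT-pretreated mice during efficacy dosing (oral, 5% dextrose pH 4−5) on day 18 or 19. Saphenous blood was taken at 5, 15 and 30 min and 1, 2, 4 and 6 h. Plasma was precipitated with acetonitrile and analysed by LC−MS/MS. AUC came from noncompartmental analysis; free AUC/MIC and %free T>MIC used the unbound fraction and MIC.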

Data set [8] in a line: Ratio of fAUC in aminobenzotriazole-pretreated Mycobacterium tuberculosis infected BALB/c mouse at 20 mg/kg, po to MIC for wild-type Mycobacterium tuberculosis H37Rv ATCC 27294. In a few lines: as §3
Data set [9] deals with Mycobacterium tuberculosis. The data set is described as follows: Antimycobacterial activity against wild-type Mycobacterium tuberculosis H37Rv ATCC 27294 after 16 to 18 days by BACTEC 7H12B microdilution method. It is filed as functional.
The target of data set [10] is DNA gyrase subunit A/DNA gyrase subunit B (Mycobacterium tuberculosis (strain ATCC 25618 / H37Rv), UniProt P9WG45+P9WG47). In words: Inhibition of Mycobacterium tuberculosis H37Rv DNA gyrase holoenzyme-mediated supercoiling of pBR322 DNA after 90 mins by agarose gel electrophoresis.
Chain of DNA gyrase subunit A/DNA gyrase subunit B (P9WG45 whole entry): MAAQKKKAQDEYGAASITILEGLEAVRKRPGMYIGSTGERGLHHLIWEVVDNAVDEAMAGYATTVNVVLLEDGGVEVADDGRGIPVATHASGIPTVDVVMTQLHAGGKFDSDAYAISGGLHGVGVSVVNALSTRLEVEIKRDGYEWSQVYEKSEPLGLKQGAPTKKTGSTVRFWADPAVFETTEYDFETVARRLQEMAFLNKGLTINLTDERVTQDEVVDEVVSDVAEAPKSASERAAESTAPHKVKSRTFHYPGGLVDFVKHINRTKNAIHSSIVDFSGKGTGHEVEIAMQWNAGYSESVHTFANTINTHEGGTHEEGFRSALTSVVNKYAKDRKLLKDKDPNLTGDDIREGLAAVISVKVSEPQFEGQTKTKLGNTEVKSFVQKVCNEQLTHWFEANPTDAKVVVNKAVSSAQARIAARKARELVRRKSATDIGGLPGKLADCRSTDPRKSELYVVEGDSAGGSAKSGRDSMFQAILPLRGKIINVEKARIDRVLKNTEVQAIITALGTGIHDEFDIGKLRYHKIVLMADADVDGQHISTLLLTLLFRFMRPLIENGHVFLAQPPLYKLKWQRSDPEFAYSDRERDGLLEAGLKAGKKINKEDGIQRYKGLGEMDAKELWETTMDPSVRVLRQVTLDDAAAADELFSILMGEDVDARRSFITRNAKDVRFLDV
Chain of DNA gyrase subunit A/DNA gyrase subunit B (P9WG47 whole entry): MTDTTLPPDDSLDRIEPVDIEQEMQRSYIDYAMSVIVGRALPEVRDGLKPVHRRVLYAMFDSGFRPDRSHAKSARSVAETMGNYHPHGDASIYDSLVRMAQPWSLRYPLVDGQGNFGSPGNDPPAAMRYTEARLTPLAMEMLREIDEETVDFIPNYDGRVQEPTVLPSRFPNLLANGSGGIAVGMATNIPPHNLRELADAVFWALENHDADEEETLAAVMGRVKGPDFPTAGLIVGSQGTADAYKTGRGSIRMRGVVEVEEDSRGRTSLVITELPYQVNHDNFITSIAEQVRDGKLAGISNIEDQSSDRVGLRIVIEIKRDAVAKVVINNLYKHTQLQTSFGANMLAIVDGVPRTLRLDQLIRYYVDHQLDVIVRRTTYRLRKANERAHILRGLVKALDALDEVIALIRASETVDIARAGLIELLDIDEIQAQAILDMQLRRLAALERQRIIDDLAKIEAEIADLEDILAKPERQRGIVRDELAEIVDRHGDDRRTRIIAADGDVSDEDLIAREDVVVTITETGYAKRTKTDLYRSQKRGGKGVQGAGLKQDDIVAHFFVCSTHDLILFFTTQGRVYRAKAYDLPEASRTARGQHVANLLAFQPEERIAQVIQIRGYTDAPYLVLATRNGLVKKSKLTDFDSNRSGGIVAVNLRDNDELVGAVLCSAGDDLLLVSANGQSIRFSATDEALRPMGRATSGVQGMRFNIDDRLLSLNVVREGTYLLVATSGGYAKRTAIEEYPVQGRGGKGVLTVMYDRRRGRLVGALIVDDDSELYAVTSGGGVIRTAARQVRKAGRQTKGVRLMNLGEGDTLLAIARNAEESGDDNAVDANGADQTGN
Data set [11] in a line: Oral bioavailability in rat at 40 mg/kg by LC-MS/MS analysis. As to conditions: in vivo. It is filed as ADME, organism-based. In a few lines: as §1
For data set [12], the target named is Voltage-gated inwardly rectifying potassium channel KCNH2 (Homo sapiens, UniProt Q12809). The data set is described as follows: Inhibition of human ERG by patch clamp electrophysiological analysis. In general terms: In patch-clamp work, channel activity is measured electrically.
Chain of Voltage-gated inwardly rectifying potassium channel KCNH2 (Q12809 whole entry): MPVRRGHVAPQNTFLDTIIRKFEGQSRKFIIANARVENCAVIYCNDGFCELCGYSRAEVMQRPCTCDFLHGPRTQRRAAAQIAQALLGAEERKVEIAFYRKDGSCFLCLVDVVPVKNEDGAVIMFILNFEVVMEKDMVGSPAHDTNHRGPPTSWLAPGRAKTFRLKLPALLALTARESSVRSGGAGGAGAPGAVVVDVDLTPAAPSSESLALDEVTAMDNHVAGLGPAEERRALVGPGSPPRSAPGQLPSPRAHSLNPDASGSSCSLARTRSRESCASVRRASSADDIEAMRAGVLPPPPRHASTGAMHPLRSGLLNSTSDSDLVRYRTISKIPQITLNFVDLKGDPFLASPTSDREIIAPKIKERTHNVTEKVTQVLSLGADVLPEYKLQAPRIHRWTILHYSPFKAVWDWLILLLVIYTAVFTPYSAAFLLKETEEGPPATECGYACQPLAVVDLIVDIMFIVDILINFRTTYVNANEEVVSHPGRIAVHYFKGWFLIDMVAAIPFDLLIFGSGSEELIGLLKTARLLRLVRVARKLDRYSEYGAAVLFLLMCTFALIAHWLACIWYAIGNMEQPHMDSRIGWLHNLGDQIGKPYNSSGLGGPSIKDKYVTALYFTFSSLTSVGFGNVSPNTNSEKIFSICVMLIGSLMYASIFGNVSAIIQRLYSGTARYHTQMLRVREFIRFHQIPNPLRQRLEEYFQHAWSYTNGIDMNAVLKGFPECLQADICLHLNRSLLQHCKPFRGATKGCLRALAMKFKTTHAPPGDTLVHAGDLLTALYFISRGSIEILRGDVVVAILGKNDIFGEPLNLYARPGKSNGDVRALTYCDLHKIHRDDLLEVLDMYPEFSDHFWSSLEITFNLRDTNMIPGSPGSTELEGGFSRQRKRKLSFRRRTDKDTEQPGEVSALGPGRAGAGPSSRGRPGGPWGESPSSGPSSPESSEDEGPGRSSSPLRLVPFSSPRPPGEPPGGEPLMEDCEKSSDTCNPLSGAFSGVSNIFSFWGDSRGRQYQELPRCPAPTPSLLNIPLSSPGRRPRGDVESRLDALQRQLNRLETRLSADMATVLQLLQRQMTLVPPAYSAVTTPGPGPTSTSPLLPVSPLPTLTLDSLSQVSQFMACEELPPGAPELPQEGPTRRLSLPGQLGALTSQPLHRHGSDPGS
Data set [13] is described as follows: Octanol-sodium phosphate buffer partition coefficient, log D of the compound at 10 mM at pH 7.4 by shake-flask method. The format is physicochemical.
Data set [14] has as its target T1, DNA gyrase subunit A/DNA gyrase subunit B (Mycobacterium tuberculosis (strain ATCC 25618 / H37Rv)). The data set is described as follows: Inhibition of Mycobacterium tuberculosis H37Rv DNA gyrase holoenzyme using pBR322 DNA as substrate assessed as increase in single-strand cleaved plasmid DNA level after 60 mins by cleavable complex assay relative to control. In a few lines:
as §2

Data set [15] has as its system Mycobacterium tuberculosis. The data set is described as follows: Antimycobacterial activity against Mycobacterium tuberculosis infected in aminobenzotriazole-pretreated BALB/c mouse chronic tuberculosis model assessed as reduction in log10CFU at 40 to 80 mg/kg, po bid for 8 weeks. It is filed as functional, organism-based. A digest of the protocol: (§4)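 Aerosol-infected BALB/c mice in BSL3, three per group. Treatment began 3 days (acute) or 4 weeks (chronic) after infection. ABT 100 mg/kg po in water was given 2 h before oral gavage of compound in 5% dextrose (pH 4−5 with acetic acid), 10 mL/kg, twice daily at 8 h intervals. Courses were 20 days (7 days/week) or 8 weeks (6 days/week). Lung homogenates were plated on 7H11 for cfu.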

Data set [16] has as its system Mycobacterium tuberculosis. In words: Antimycobacterial activity against Mycobacterium tuberculosis infected in aminobenzotriazole-pretreated BALB/c mouse chronic tuberculosis model assessed as reduction in log10CFU at 40 to 80 mg/kg, po bid for 20 days. It is filed as functional. To be noted: dose mg/kg 40-80. In a few lines: as §4
For data set [17], the system named is Mus musculus. The data set is described as follows: fT>MIC in BALB/c mouse infected with Mycobacterium tuberculosis at 160 mg/kg, po. A digest of the protocol: as §3
The test system of data set [18] is Mycobacterium tuberculosis. The data set is described as follows: Antimycobacterial activity against Mycobacterium tuberculosis infected in aminobenzotriazole-pretreated BALB/c mouse chronic tuberculosis model assessed as reduction in log10CFU at 240 mg/kg, po bid for 20 days. Also on record: dose 240 mg/kg. The format is functional, organism-based. In a few lines:
as §4

In data set [19] the test system is Mycobacterium tuberculosis. In words: Antimycobacterial activity against Mycobacterium tuberculosis infected in aminobenzotriazole-pretreated BALB/c mouse acute tuberculosis model assessed as reduction in bacterial burden at 80 to 160 mg/kg, po bid for 20 days. The format is functional, organism-based. A digest of the protocol: as §4
The subject of data set [20] is Mycobacterium tuberculosis. The data set is described as follows: Bactericidal activity against Mycobacterium tuberculosis infected in human THP1 cells at 1 ug/ml for 7 days. It is filed as functional, THP-1. In a few lines:
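Adherent THP-1 macrophages infected with Mtb were exposed to compound at 1 μg/mL for 7 days at 37 °C. Kill was expressed as log reduction versus the untreated control.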

The subject of data set [21] is Mycobacterium tuberculosis. The data set is described as follows: Bactericidal activity against Mycobacterium tuberculosis H37Rv assessed as reduction in log10CFU at 0.01 to 2 ug/ml after 10 days by time kill assay. The format is functional. In a few lines:
(§5)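 Time-kill in 7H9 broth with 0.2% glycerol, 0.05% Tween 80 and 10% ADC. Serial 2-fold dilutions were added to ~3 × 10^7 cfu/mL H37Rv at 37 °C. Aliquots were plated on 7H11 at days 0, 3, 7 and 10, and plates were incubated up to 28 days at 37 °C, 5% CO2, humidified. Results are given as log10 cfu per concentration.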

Data set [22] in a line: Ratio of fAUC in aminobenzotriazole-pretreated Mycobacterium tuberculosis infected BALB/c mouse at 80 mg/kg, po to MIC for wild-type Mycobacterium tuberculosis H37Rv ATCC 27294. In a few lines:
as §3

For data set [23], the system named is Mycobacterium tuberculosis. The data set is described as follows: Antimycobacterial activity against Mycobacterium tuberculosis infected in aminobenzotriazole-pretreated BALB/c mouse acute tuberculosis model assessed as reduction in log10CFU at 160 mg/kg, po bid for 20 days. The format is functional. A digest of the protocol: as §4
Data set [24] relates to Mycobacterium tuberculosis. The data set is described as follows: Bactericidal activity against Mycobacterium tuberculosis H37Rv after 10 days by time kill assay. It is filed as functional, organism-based. A digest of the protocol: as §5
Data set [25] concerns Mycobacterium tuberculosis. In words: Bactericidal activity against Mycobacterium tuberculosis H37Rv at 0.01 to 2 ug/ml by time kill assay. To be noted: TDE = time-dependent effect. It is filed as functional, organism-based. In a few lines: as §5
Data set [26] has as its system Mus musculus. The data set is described as follows: fT>MIC in BALB/c mouse infected with Mycobacterium tuberculosis at 80 mg/kg, po. A digest of the protocol: as §3
Another data set has as its target DNA gyrase subunit B (Mycobacterium smegmatis, UniProt P0C559). The data set is described as follows: Inhibition of Mycobacterium smegmatis DNA gyrase-B ATPase activity. Also on record: species or system Mycolicibacterium smegmatis.
For data set [27], the system named is Mycobacterium tuberculosis. In words: Antimycobacterial activity against Mycobacterium tuberculosis infected in aminobenzotriazole-pretreated BALB/c mouse acute tuberculosis model assessed as reduction in bacterial burden at 20 mg/kg, po bid for 20 days. More on the design: dose 20 mg/kg. It is filed as functional, organism-based. A digest of the protocol:
as §4

Data set [28] relates to Mycobacterium tuberculosis. In words: Antimycobacterial activity against Mycobacterium tuberculosis clinical isolates after 2 to 4 weeks by BACTEC 460 radiometric assay. The format is functional.

SMILES strings stand for the structures. ≈ marks a conversion by molar mass, not a printed value. Calls of active or inactive are those of the source. The rule behind the calls is not given here.

Chain of DNA gyrase subunit B (P0C559 whole entry): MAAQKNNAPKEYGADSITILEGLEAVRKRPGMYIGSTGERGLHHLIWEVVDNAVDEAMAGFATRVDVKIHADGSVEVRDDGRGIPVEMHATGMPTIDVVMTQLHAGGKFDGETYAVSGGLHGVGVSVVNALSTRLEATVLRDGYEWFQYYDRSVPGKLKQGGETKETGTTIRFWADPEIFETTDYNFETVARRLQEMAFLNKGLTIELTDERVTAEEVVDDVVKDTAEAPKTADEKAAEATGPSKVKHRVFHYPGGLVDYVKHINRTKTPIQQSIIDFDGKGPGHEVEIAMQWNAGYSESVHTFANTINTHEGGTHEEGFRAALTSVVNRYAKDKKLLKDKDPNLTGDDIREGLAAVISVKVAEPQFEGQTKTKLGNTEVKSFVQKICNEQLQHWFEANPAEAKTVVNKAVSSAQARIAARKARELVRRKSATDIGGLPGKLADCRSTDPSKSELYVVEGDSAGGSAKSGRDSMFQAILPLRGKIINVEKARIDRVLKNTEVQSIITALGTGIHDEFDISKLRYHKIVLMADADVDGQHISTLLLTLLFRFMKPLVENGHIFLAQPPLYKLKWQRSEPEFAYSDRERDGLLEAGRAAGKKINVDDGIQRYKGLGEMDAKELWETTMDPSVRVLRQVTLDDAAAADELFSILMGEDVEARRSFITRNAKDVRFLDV

The term fraction unbound denotes the share of the substance not bound to proteins or other matrix. For orientation: Papp B→A means the apparent permeability from the basolateral to the apical side of a cell layer. As a reminder, the Papp A→B is the apparent permeability from the apical to the basolateral side of a cell layer. The MIC is the lowest concentration that inhibits growth of the organism. The IC50 is the concentration that gives 50% inhibition. Usually bioavailability stands for dose-corrected exposure relative to a reference, in per cent. In general, logD refers to lipophilicity at a set pH, counting ionised and neutral species. In [1], `COc1cnc2ccc(=O)n(CCN3CCC(NCc4cnc(C)c(C#N)c4)CC3)c2c1` came in with a clearance of 32 mL/min/kg. Further, the fraction unbound in data set [2] stood at 0.23. Further, the Activity was determined as 10% in data set [3] and 70% in data set [4]. Besides, the basolateral-to-apical permeability (Papp B→A) in [5] is 8.3 ×10⁻⁶ cm/s. In addition, the Papp A→B in data set [6] is 10.5 ×10⁻⁶ cm/s. Further, the “fT>MIC” value in the data set with Mus musculus [7] is on record as 58%. Also, the fAUC/MIC in [8] amounted to 54. Also, it took 0.06 µg/mL (≈ 0.139 µM) to inhibit growth in data set [9] (MIC). The IC50 in data set [10] amounted to 140 nM; in [12], 50600 nM. For the same molecule, the bioavailability in [11] was greater than 100%. For the same molecule, the logD at 10000 µM in data set [13] turned out to be 1.07. Further, the inhibition result in [14] was “Dose-dependent effect”. Moreover, in [15], the result was Active. Further, in data set [16], the log10cfu turned out to be 0.5.

As for `COc1cnc2ccc(=O)n(CCN3CC[C@H](NCc4ccc5c(n4)NC(=O)CO5)[C@H](F)C3)c2c1`, in [2], the fraction unbound is 0.48. Moreover, the “fT>MIC” value with Mus musculus [17] worked out at 83%. Also, the Papp B→A in data set [5] was determined as 12.7 ×10⁻⁶ cm/s. The Papp A→B in [6] stood at 3.4 ×10⁻⁶ cm/s. In data set [9], this molecule registered an MIC of 0.06 µg/mL (≈ 0.124 µM). The molecule further came in with an IC50 in [10] of 170 nM. Besides, the result in [18] and in [19] was Active. In data set [13], the logD at 10000 µM was 0.82. Further, the LCK in data set [20] is 1.3.

Take `O=C1COc2ccc(CN[C@@H]3CCN(CCn4c(=O)ccc5ncc(F)cc54)C[C@@H]3F)nc2N1`: the clearance in [1] amounted to 87 mL/min/kg. Further, the fraction unbound in data set [2] came out at 0.32. The log10cfu in data set [21] is greater than 3; in data set [23], 1.2. In data set [22], the fAUC/MIC was found to be 129. In [5], the Papp B→A amounted to 11.2 ×10⁻⁶ cm/s. Besides, the Papp A→B in data set [6] is 7.6 ×10⁻⁶ cm/s. The Activity result in data set [24] was “Dose-dependent effect”; in data set [25], “tde”. Also, the MIC in data set [9] worked out at 0.13 µg/mL (≈ 0.276 µM). Further, the IC50 in data set [10] stood at 350 nM. Besides, in the data set on Mus musculus [26], the “fT>MIC” value came to 70%. In data set [11], this molecule registered a bioavailability of 87%. In data set [19], the result was Active. This molecule displayed a logD at 10000 µM in data set [13] of 0.47. This molecule yielded an LCK in data set [20] of 1.3.

As usually defined, the MIC90 is an inhibitory concentration at the 90% level, which refers to growth in some studies and to a panel of isolates in others. Take `N#Cc1ccc2ccc(=O)n(CCN3CCC(NCc4ccc5c(n4)NC(=O)CO5)CC3)c2c1`: in data set [1], the clearance was determined as 187 mL/min/kg. Moreover, the Papp B→A in data set [5] came out at 12.6 ×10⁻⁶ cm/s. In [6], the Papp A→B was determined as 2 ×10⁻⁶ cm/s. The same molecule yielded an MIC in data set [9] of 0.13 µg/mL (≈ 0.284 µM). Further, the IC50 in [10] was 110 nM; against DNA gyrase subunit B, greater than 100000 nM. Moreover, the bioavailability in [11] was determined as 11%. Also, the logD at 10000 µM in data set [13] was found to be 0.4. Moreover, in data set [27], the outcome was Active. The same molecule registered an MIC90 in data set [28] of less than 0.5 µg/mL.

The values are drawn from ChEMBL document CHEMBL3286091, “Novel N-linked aminopiperidine-based gyrase inhibitors with improved hERG and in vivo efficacy against Mycobacterium tuberculosis” (J Med Chem, 2014).
